Measurements reported in ChEMBL document CHEMBL4725480 (ACS Med Chem Lett, 2020).
Active and inactive are the calls of the source. The rule behind the calls is not given here.

Key:
[1] = molecular target: T1, NAD-dependent protein deacetylase sirtuin-1 (Homo sapiens, UniProt Q96EB6); assay: Inhibition of N-terminal His-tagged human full length recombinant SIRT1 expressed in Escherichia coli at 250 to 1000 uM by fluorescence based analysis; settings: dose 250-1000 µM
T1 sequence (Q96EB6 whole entry): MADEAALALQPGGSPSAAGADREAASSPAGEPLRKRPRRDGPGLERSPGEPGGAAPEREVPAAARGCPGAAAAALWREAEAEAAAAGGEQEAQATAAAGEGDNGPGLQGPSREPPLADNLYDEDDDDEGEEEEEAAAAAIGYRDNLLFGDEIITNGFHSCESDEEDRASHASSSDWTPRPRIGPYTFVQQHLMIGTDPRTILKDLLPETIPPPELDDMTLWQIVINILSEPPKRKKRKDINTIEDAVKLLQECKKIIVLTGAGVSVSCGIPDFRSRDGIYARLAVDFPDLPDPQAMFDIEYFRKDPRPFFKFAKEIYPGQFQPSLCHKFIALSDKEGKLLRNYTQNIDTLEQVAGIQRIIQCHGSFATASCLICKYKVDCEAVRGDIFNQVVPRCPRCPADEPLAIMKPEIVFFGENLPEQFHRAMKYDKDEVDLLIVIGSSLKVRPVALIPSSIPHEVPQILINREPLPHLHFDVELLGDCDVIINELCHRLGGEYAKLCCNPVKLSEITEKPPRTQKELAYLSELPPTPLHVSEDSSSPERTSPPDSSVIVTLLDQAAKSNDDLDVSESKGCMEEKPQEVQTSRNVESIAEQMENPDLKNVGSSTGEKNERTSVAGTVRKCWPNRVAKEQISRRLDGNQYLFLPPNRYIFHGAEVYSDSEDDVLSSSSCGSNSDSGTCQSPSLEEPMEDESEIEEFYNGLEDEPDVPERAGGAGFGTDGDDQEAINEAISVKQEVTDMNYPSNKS

[2] = molecular target: NAD-dependent protein deacylase sirtuin-6 (Homo sapiens) (UniProt Q8N6T7); assay: Activation of His-tagged N-terminal truncated human SIRT6 (13 to 355 residues) expressed in Escherichia coli BL21 (DE3) codon+ cells assessed as increase in deacetylation activity using acetyl-H3K9 peptide as substrate incubated for 2 hrs in presence of NAD+ by mass spectrometric analysis relative to control; settings: filed as activator
[3] = molecular target: T2, NAD-dependent protein deacetylase sirtuin-3, mitochondrial (Homo sapiens, UniProt Q9NTG7); assay: Inhibition of N-terminal His-tagged human recombinant SIRT3 (118 to 399 residues) expressed in Escherichia coli assessed as decrease in substrate deacetylation using QPK(acetyl-K) as substrate at 250 to 1000 uM incubated for 30 mins by fluorescence based analysis; settings: 0.5 h, dose 250-1000 µM
T2 sequence (Q9NTG7 whole entry): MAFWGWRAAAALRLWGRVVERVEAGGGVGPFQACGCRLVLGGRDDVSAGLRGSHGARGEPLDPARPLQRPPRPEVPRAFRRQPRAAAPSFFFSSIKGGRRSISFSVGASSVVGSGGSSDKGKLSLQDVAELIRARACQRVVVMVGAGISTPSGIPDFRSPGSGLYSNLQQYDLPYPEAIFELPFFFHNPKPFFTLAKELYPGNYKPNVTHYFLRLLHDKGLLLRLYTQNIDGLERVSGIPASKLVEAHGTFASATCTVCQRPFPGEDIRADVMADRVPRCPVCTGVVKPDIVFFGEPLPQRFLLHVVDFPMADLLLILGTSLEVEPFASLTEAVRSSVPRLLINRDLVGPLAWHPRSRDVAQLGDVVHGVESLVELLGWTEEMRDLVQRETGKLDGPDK

[4] = molecular target: NAD-dependent protein deacylase sirtuin-6 (Homo sapiens) (UniProt Q8N6T7); assay: Activation of N-terminal His-tagged human SIRT6 (1 to 355 residues) expressed in Escherichia coli M15(pREP4) assessed as increase in substrate deacetylation activity using FdL1 substrate peptide at 250 to 1000 uM incubated for 1 hr in presence of NAD+ by fluorescence assay; settings: filed as activator, dose microM 250-1000, time 1.0 hrs
Method in brief: (§1)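 Deacetylation assay with the fluorophore-labelled FdL substrate, run alongside a control for artificial effects from the compound interacting with the fluorophore; fluorescence read-out.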

[5] = molecular target: T3, NAD-dependent protein deacetylase sirtuin-2 (Homo sapiens, UniProt Q8IXJ6); assay: Inhibition of N-terminal His-tagged human recombinant SIRT2 (55 to 356 residues) expressed in Escherichia coli Rossetta2 cells assessed as decrease in substrate deacetylation activity using QPK(acetyl-K) as substrate at 250 to 1000 uM incubated for 30 mins by fluorescence based analysis; settings: 0.5 h, dose 250-1000 µM
T3 sequence (Q8IXJ6 whole entry): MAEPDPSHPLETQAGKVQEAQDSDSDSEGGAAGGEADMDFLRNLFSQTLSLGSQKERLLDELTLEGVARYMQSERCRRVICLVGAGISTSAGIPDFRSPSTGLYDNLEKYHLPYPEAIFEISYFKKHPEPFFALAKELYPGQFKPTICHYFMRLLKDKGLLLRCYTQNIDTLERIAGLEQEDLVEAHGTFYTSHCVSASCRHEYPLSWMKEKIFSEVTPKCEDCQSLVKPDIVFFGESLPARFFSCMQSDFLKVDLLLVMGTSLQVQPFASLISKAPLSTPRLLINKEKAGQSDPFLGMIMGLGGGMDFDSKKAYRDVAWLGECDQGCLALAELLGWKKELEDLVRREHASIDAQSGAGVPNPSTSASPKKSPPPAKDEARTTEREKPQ

[6] = molecular target: NAD-dependent protein deacylase sirtuin-6 (Homo sapiens) (UniProt Q8N6T7); assay: Activation of N-terminal His-tagged human SIRT6 (1 to 355 residues) expressed in Escherichia coli M15(pREP4) assessed as increase in deacetylation activity using acetyl-H3K9 peptide as substrate incubated for 2 hrs in presence of NAD+ by mass spectrometric analysis; settings: filed as activator
Method in brief: (§2)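 Deacetylation measured by mass spectrometry using an unlabelled acetylated peptide that represents the physiological histone H3 Lys9 site (H3K9ac); compound tested across a dose range.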

[7] = molecular target: NAD-dependent protein deacylase sirtuin-6 (Homo sapiens) (UniProt Q8N6T7); assay: Activation of N-terminal His-tagged human SIRT6 (1 to 355 residues) expressed in Escherichia coli M15(pREP4) assessed as increase in deacetylation activity using FdL1 substrate peptide incubated for 1 hr in presence of NAD+ by fluorescence assay; settings: filed as activator; method in brief: as §1
[8] = molecular target: NAD-dependent protein deacylase sirtuin-6 (Homo sapiens) (UniProt Q8N6T7); assay: Activation of N-terminal His-tagged human SIRT6 (1 to 355 residues) expressed in Escherichia coli M15(pREP4) assessed as increase in deacetylation activity using acetyl-H3K9 peptide as substrate incubated for 2 hrs in presence of NAD+ by mass spectrometric analysis relative to control; method in brief: as §2

Sequence of NAD-dependent protein deacylase sirtuin-6 (Homo sapiens) (Q8N6T7 whole entry, the tested form may be a part): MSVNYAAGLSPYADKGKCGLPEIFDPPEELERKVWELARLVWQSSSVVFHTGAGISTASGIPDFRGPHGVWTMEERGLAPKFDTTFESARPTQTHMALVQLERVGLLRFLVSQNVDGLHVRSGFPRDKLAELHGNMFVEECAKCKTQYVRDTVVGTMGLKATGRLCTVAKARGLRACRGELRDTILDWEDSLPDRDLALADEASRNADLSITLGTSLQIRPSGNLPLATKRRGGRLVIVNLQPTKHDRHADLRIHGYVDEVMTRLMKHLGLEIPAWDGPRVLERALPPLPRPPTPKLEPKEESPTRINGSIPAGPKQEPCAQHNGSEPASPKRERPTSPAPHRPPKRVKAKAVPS

## CC(C)n1c(/C=C/C(O)CC(O)CC(=O)O)c(-c2ccc(F)cc2)c2ccccc21 (stereo not drawn) [FLUVASTATIN]
[1]
  inhibition (INH): Active
[2]
  fold change (FC): 4
[3]
  inhibition (INH): Active
[4]
  Activity: Active
[5]
  inhibition (INH): Active
[6]
  Activity: Dose-dependent effect
[7]
  Activity: Active
[8]
  fold change (FC): > 3
